# TRPC4 block: inhibitors of mouse TRPC4 channel; Q9QUQ5; HEK293 TRPC4beta/mu-opioid, DAMGO-evoked Fluo4 calcium flux; hits give low values; B-score at 10 µM; 300,000 tested, 0.39% active;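 active means B-score over 3 SD under the library average, no early fluorescence shift, positive overall ratio signal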
#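 material = TRPC4beta/mu-opioid receptor HEK293 cell line | probe or stimulus = sequential submaximal and maximal DAMGO stimulation | compound dosing = one concentration per compound | measured by = Fluo4 Ca2+ flux fluorescence | evaluation = integrated fluorescence ratio relative to baseline, converted to per-well B score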
# TRPC4 potent: allosterically enhances the mouse TRPC4 cation channel; HEK293 TRPC4beta/mu-opioid, DAMGO EC20, Fluo-4 Ca2+ flux; hits give high values; B-score at 10 µM; 310,000 tested, 0.42% active;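 active means B-score of calcium response area above 5 SD of library B-scores, with initial fluorescence ratio within 5 SD of library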
# TRPC4 act: activators of mouse TRPC4 channel. Q9QUQ5. HEK293 TRPC4beta/mu-opioid, Fluo4 calcium fluorescence; hits give high values. B-score at 10 µM. 310,000 tested, 0.49% active;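 active means B-score above 5 SD of library B-scores, and initial fluorescence ratio not above library mean plus 5 SD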;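 further: positive B-score marks a calcium rise read as TRPC4 activation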
#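 System – HEK293 cells stably co-expressing mouse TRPC4beta and mu-opioid receptor · Signal – Fluo4 calcium-sensitive dye fluorescence, kinetic, 1 Hz baseline · Benchmarks – buffer (low) and maximal DAMGO (high) · Read-out – B score of integrated fluorescence ratio per well · Incubation – dye loading 45 min room temperature, 110 s kinetic read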
# TRPC6 activator: mouse TRPC6 channel activation; Q61143; HEK293-TRPC6 membrane potential dye fluorescence; hits give high values; B-score at 10 µM; 310,000 tested, 0.13% active;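 active means B-score of the integrated fluorescence ratio above library mean plus 3 SD, and starting fluorescence ratio within library mean plus 5 SD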;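 further: higher score means more depolarization so channel activation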
# TRPC6 inh: mouse TRPC6 channel inhibition | Q61143 | HEK293-TRPC6, membrane potential dye, ACh-evoked depolarization; hits give low values | B-score at 10 µM | 310,000 tested, 1.1% active | AID 2553;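 active means B-score under library mean minus 3 SD, initial fluorescence not abnormally high, positive integrated signal ratio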;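 further: B-score derived from integrated fluorescence ratio over the kinetic read; more negative B-score means stronger inhibition of depolarization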
# TRPC4 spec 2: mouse TRPC4 off-target activity of TRPC6 inhibitors, second screen. shares compounds with TRPC6 inh. HEK293 TRPC4/MOR, membrane potential dye fluorescence; channel activated by saturating DAMGO dose. inhibition, % at 10 µM. 920 tested, 42% active. AID 2776;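 active means compounds whose fluorescence signal differed from control wells by over 3 SD, either direction, in both duplicate plates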
# TRPC4 spec: selectivity of TRPC6 inhibitors: effect on mouse TRPC4 | shares compounds with TRPC6 inh | HEK293 TRPC4/mu-opioid, membrane potential fluorescence | activity change, negative = inhibition, % at 10 µM | 920 tested, 61% active | AID 2777;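 active means rise or fall in signal beyond 3 SD of buffer-only wells in both replicate plates, either sign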;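 further: integrated kinetic ratio of fluorescence range over baseline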
# HEK293 MPD ctr 2-1: second check of TRPC6 inhibitor effects in parental HEK293 cells. shares compounds with TRPC6 inh. parental HEK293 membrane potential dye fluorescence; maximal acetylcholine challenge after compound addition. signal change vs control, % at 10 µM. 920 tested, 31% active. AID 2779;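 active means membrane potential signal moving either way by over 3 SD of the maximum-effect control, in both duplicate plates, meaning non-specific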
# HEK293 MPD ctr-1: counter-screen for TRPC6 inhibitors: effect in parental HEK293 cells | shares compounds with TRPC6 inh | parental HEK293 membrane potential dye fluorescence | membrane potential signal change, % at 10 µM | 920 tested, 60% active | AID 2780;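 active means membrane potential signal shifting up or down by more than 3 SD of buffer-only wells, on both duplicate plates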
# HEK293 MPD ctr-2: parental HEK293 nonspecific activity of TRPC6 modulators; 2,400 tested, 51% active; AID 488924; membrane potential dye fluorescence; membrane potential signal change, % at 10 µM; shares compounds with TRPC6 inh;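 active means membrane potential signal moves up or down beyond 5 SD from buffer-only wells, on both duplicate plates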
# HEK293 MPD ctr 2-2: second check of TRPC6 modulator effects in parental HEK293 cells. shares compounds with TRPC6 inh. membrane potential dye fluorescence; after compound, maximal acetylcholine stimulation. inhibition, % at 10 µM. 2,400 tested, 14% active. AID 488926;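 active means membrane potential signal drops by more than 5 SD from the mean control signal, in both duplicate plates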
# TRPC4 ctr mod: mouse TRPC4 off-target activity of TRPC6 modulators | shares compounds with TRPC6 inh | HEK293 TRPC4/mu-opioid, membrane potential fluorescence | 2,400 tested, 69% active | percent change from control (negative = decrease, positive = increase), % at 10 µM;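 active means membrane potential signal moved up or down beyond 5 SD of buffer control wells, in both duplicate plates, actives on both sides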
# TRPC4 ctr inh 2: mouse TRPC4 off-target activity of TRPC6 modulators, second screen; HEK293 TRPC4/mu-opioid, membrane potential dye fluorescence; stimulated with maximal-effect DAMGO; inhibition, % at 10 µM; shares compounds with TRPC6 inh; 2,400 tested, 55% active;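 active means drop in membrane potential signal beyond 5 SD of the control wells in both duplicate plates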;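 further: TRPC4 counter screen for TRPC6 hits run under conditions tuned for TRPC6 not TRPC4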
# TRPC6 inh conf: mouse TRPC6 inhibitor confirmation | shares compounds with TRPC6 inh | HEK293-TRPC6, membrane potential dye, ACh-evoked depolarization | inhibition, % at 10 µM | 3,300 tested, 43% active | AID 488960;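 active means fluorescence ratio falls more than 5 SD below the full-stimulation control mean, in both duplicate runs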;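 further: integrated fluorescence ratio of peak minus minimum over baseline after agonist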
# TRPC6 act conf: mouse TRPC6 activator confirmation; shares compounds with TRPC6 inh; HEK293-TRPC6 membrane potential dye fluorescence, FDSS; activation, % at 10 µM; 2,800 tested, 11% active; AID 488961;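 active means ratio signal rise beyond 5 SD above unstimulated control wells' mean, seen in both duplicate runs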
# Hits are given with their value; i = inactive; nt = not tested or not shown; + = active, no number. A selection: hits, their analogues and other compounds. The true share with any hit is near 2.3%.
SMILES,TRPC4 block,TRPC4 potent,TRPC4 act,TRPC6 activator,TRPC6 inh,HEK293 MPD ctr-2,HEK293 MPD ctr 2-2,TRPC4 ctr mod,TRPC4 ctr inh 2,TRPC6 inh conf,TRPC6 act conf,others
O=C(Nc1ccc2oc(=O)ccc2c1)c1cccnc1,i,i,i,i,-6.3,-180%,i,-31%,i,i,i,
COc1ccc(CCNC(=O)CCCOc2cc(=O)n(C)c3ccccc23)cc1OC,i,i,i,i,i,nt,nt,nt,nt,nt,nt,
CN1C(=O)c2cccc3c(N(C)C)ccc(c23)C1=O,i,i,i,18.6,i,927.0%,+,143.5%,57.5%,nt,234.5%,
COc1ccc(N2CCN(C(c3cccs3)C(C)NC(=O)C(=O)N3CCCCC3)CC2)cc1 (centres undefined),i,i,i,i,i,nt,nt,nt,nt,nt,nt,
Cc1cc(N2CCN(C)CC2)nc2ccc(NC(=O)c3ccc(Br)o3)cc12,i,i,i,i,-6.3,-100%,i,i,80%,67%,i,
CN(C)CCNc1nc2sc3c(c2c(=O)n1-c1ccc(F)cc1)CCCCC3,i,i,i,i,-5.8,i,i,i,50%,i,i,
CC(=O)c1ccc(NC2=C(N3CCOCC3)C(=O)c3ccccc3C2=O)cc1,i,i,i,i,i,nt,nt,nt,nt,nt,nt,
Cc1nn(-c2cc(C)c3ccccc3n2)c2c1CCC2,i,i,i,i,-5.4,i,i,i,i,i,i,
Cc1ccc(C(=O)NC(=S)Nc2ccc(CN3CCCCC3)cc2)c(C)c1,i,i,i,i,-6.3,i,i,i,68%,40%,nt,
Cc1ccc(/C=C2\C(=N)N3N=C(CC(=O)N4CCCCC4)SC3=NC2=O)cc1,i,i,i,i,i,nt,nt,nt,nt,nt,nt,
CCC(=O)c1ccc(OCC(O)CNCc2ccc(F)cc2)cc1 (centres undefined),i,i,i,i,i,nt,nt,nt,nt,nt,nt,
COc1ccccc1CCNC(=O)C(=O)NCC1OCCN1S(=O)(=O)c1ccc(C)cc1 (centres undefined),i,i,i,i,i,nt,nt,nt,nt,nt,nt,
O=C(CSc1n[nH]c(-c2cccs2)n1)NCc1cccs1,i,i,i,i,-6.8,nt,nt,nt,nt,i,i,TRPC4 spec 2=i;TRPC4 spec=i;HEK293 MPD ctr 2-1=i;HEK293 MPD ctr-1=i
Cc1cccnc1NCC(O)COc1ccccc1 (centres undefined),i,i,i,i,-6.5,i,i,i,i,i,i,
CCc1ccc(OCC(=O)Nc2ccc3c(c2)OCCO3)cc1,i,i,i,i,i,nt,nt,nt,nt,nt,nt,

# From PubChem BioAssay
